The text below walks through data of ChEMBL document CHEMBL4024758, “Structure-Based Design and Discovery of New M2 Receptor Agonists” (J Med Chem, 2017).

Test [1] has as its target T1, Muscarinic acetylcholine receptor M1 (Homo sapiens, UniProt P11229).
T1 sequence (P11229 whole entry): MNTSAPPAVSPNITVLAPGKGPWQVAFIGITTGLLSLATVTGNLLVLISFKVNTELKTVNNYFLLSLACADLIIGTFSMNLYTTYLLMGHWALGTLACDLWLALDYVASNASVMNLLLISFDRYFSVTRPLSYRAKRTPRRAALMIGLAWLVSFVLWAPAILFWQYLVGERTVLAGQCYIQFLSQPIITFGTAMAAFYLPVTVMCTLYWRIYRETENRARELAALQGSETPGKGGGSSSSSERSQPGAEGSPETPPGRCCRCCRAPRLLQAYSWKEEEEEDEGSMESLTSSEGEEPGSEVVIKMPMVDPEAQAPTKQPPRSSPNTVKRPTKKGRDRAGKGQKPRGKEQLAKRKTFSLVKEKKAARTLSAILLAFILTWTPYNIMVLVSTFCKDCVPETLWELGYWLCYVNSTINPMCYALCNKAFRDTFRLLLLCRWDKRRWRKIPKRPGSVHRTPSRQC
The test is described as follows: Displacement of [3H]N-methyl-scopolamine bromide from human recombinant muscarinic M1 receptor expressed in HEK293T cell membranes after 1 hr by liquid scintillation counting method. The format is cell-based, HEK-293T. For orientation: Displacement assays read how much labelled ligand stays bound in the presence of the test substance.

Test [2] has as its target T2, Muscarinic acetylcholine receptor M2 (Homo sapiens, UniProt P08172).
T2 sequence (P08172 whole entry): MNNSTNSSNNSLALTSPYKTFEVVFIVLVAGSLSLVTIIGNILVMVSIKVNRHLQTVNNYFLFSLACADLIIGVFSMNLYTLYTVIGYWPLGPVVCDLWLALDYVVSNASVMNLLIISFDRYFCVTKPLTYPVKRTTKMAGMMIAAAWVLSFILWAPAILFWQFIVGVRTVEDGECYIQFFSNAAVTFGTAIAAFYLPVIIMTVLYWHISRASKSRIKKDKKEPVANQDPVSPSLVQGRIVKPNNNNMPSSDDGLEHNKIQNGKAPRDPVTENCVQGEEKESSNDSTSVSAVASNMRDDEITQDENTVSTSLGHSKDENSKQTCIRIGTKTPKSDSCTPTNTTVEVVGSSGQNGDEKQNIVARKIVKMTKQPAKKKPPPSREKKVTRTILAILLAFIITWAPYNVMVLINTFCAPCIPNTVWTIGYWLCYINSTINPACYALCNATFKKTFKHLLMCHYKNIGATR
The test is described as follows: Displacement of [3H]N-methyl-scopolamine bromide from human recombinant muscarinic M2 receptor expressed in HEK293T cell membranes after 1 hr by liquid scintillation counting method. Further details: species or system HEK-293T.

Test [3] has as its target T3, Muscarinic acetylcholine receptor M3 (Homo sapiens, UniProt P20309). Put plainly: Displacement of [3H]N-methyl-scopolamine bromide from human recombinant muscarinic M3 receptor expressed in HEK293T cell membranes after 1 hr by liquid scintillation counting method. The format is cell-based, HEK-293T.
Target sequence in this assay (P20309 whole entry): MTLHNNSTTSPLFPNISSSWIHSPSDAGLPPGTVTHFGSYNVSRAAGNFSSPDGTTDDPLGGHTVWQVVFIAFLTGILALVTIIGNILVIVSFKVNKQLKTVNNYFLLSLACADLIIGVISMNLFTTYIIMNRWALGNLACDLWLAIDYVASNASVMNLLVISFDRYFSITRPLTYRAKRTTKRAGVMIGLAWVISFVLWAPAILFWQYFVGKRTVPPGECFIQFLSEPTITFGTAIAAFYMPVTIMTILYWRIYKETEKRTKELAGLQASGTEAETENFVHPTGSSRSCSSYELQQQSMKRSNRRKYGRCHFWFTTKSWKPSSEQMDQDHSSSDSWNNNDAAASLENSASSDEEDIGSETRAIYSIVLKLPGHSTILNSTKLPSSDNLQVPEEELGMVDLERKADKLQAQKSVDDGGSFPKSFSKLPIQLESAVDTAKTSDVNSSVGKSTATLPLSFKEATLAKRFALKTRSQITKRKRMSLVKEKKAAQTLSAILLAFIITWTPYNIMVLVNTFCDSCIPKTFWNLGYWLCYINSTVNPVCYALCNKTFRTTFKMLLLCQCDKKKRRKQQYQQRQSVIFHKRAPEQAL
The target of test [4] is T4, Muscarinic acetylcholine receptor M2 (Homo sapiens) (UniProt P08172).
T4 sequence (whole entry): T2 sequence (P08172 whole entry)
The settings on record: 10 uM.

The target in test [5] is T2, Muscarinic acetylcholine receptor M2. Put plainly: Agonist activity at human recombinant muscarinic M2 receptor co-expressed with Galphaqi5-HA in African green monkey COS7 cells assessed as IP accumulation after 2 hrs in presence of myo-[3H]inositol by liquid scintillation counting method. The test is classed as functional.
For test [6], the target named is T1, Muscarinic acetylcholine receptor M1. The test is described as follows: Displacement of [3H]N-methyl-scopolamine from human recombinant muscarinic M1 receptor expressed in CHO-FlpIn cells after 6 hrs by liquid scintillation counting method. The format is cell-based. The settings on record: read-out: Ki(app).
Test [7] deals with T2, Muscarinic acetylcholine receptor M2. The test is described as follows: Displacement of [3H]N-methyl-scopolamine from human recombinant muscarinic M2 receptor expressed in CHO-FlpIn cells after 6 hrs by liquid scintillation counting method. The format is cell-based. The settings on record: read-out: Ki(app).
Test [8] addresses T3, Muscarinic acetylcholine receptor M3. Put plainly: Displacement of [3H]N-methyl-scopolamine from human recombinant muscarinic M3 receptor expressed in CHO-FlpIn cells after 6 hrs by liquid scintillation counting method. The format is cell-based. Particulars: read-out: Ki(app).
Target sequence in this assay (P20309 whole entry): as above
The target in test [9] is T4, Muscarinic acetylcholine receptor M2 (Homo sapiens). Put plainly: Agonist activity at Gi/o coupled recombinant human M2 mAChR expressed in CHO-FlpIn cells assessed as IP-one accumulation after 40 mins by HTRF assay. The format is cell-based. The method, boiled down: (§1)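 Stably transfected CHO-FlpIn whole cells, 20000/well, grown overnight at 37 °C with 5% CO2. Cells were washed with PBS, then held 60 min at 37 °C in HEPES stimulation buffer with 50 mM LiCl, pH 7.4. ACh or test ligand was added and incubated 40 min.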
(Time-resolved FRET reads energy transfer from a long-lived donor to a nearby acceptor.)

In test [10] the target is T1, Muscarinic acetylcholine receptor M1. The test is described as follows: Agonist activity at Gq/11 coupled recombinant human muscarinic M1 AChR expressed in CHO-FlpIn cells assessed as IP-one accumulation after 40 mins by HTRF assay. The format is cell-based.
Test [11] addresses T5, Muscarinic acetylcholine receptor M1 (Homo sapiens) (UniProt P11229).
T5 sequence (whole entry): T1 sequence (P11229 whole entry)
Put plainly: Agonist activity at Gq/11 coupled recombinant human M1 mAChR expressed in CHO-FlpIn cells assessed as IP-one accumulation after 40 mins by HTRF assay relative to ACh. The test is classed as cell-based. The method in brief: as §1

Test [12] addresses T3, Muscarinic acetylcholine receptor M3. Put plainly: Agonist activity at Gq/11 coupled recombinant human M3 mAChR expressed in CHO-FlpIn cells assessed as IP-one accumulation at 100 uM after 40 mins by HTRF assay relative to ACh. The test is classed as cell-based.
Target sequence in this assay (P20309 whole entry, looked up): as the sequence (P20309 whole entry) above
In test [13] the target is T2, Muscarinic acetylcholine receptor M2. Put plainly: Agonist activity at Gi/o protein-coupled recombinant human muscarinic M2 receptor expressed in CHO-FlpIn cells preincubated for 60 mins followed by [35S]GTPgammaS addition measured after 30 mins by liquid scintillation counting method. The format is functional, cell-based. In general terms: GTPγS is a poorly hydrolysed GTP analogue; its binding reports G protein activation.

Test [14] deals with T4, Muscarinic acetylcholine receptor M2 (Homo sapiens). Put plainly: Agonist activity at Gi/o protein-coupled recombinant human muscarinic M2 receptor expressed in CHO-FlpIn cells preincubated for 60 mins followed by [35S]GTPgammaS addition after 30 mins by liquid scintillation counting method relative to ACh. The test is classed as functional, cell-based. The method in brief: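 Membranes (15 μg) came from CHO cells stably expressing M2R. They were equilibrated 60 min at 30 °C in buffer containing GDP plus ACh or compound. [35S]GTPγS (1 nM) was then added for 30 min at 30 °C. Samples were filtered on GF/B filters, washed with ice-cold 0.9% NaCl and counted by scintillation.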

Test [15] concerns the target T2, Muscarinic acetylcholine receptor M2. The test is described as follows: Agonist activity at recombinant human muscarinic M2 receptor expressed in HEK293 cells assessed as inhibition of forskolin-mediated cAMP accumulation after 10 mins by FRET assay. The test is classed as functional, cell-based.
Test [16] deals with T4, Muscarinic acetylcholine receptor M2 (Homo sapiens). The test is described as follows: Agonist activity at recombinant human muscarinic M2 receptor expressed in HEK293 cells assessed as inhibition of forskolin-mediated cAMP accumulation after 10 mins by FRET assay relative to ACh. The format is functional, cell-based. The method in brief: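 HEK293 cells stably expressed the Epac FRET cAMP sensor and M2AChR-tetO, induced with 2 μg/mL doxycycline and 1 mM sodium butyrate for 40 h. Basal CFP/YFP was read after 20 min at 37 °C. […] Basal was subtracted; results are from 4–5 experiments in duplicate.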

For test [17], the target named is T2, Muscarinic acetylcholine receptor M2. The test is described as follows: Agonist activity at recombinant human muscarinic M2 receptor expressed in HEK293 cells co-expressing beta-arrestin assessed as increase in beta-arrestin recruitment after 24 hrs by Bright-Glo luminescence assay. The format is cell-based. The method in brief: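 HEK293 cells stably expressing tTA-dependent luciferase and β-arrestin-TEV protease, transiently transfected with M2-TEV-tTA; next day plated 15000 cells/well in DMEM 1% FBS on poly-D-lysine; after ≥6 h, compounds 0–100 μM in HBSS-HEPES; following day Bright-Glo added, luminescence after 20 min; 4–5 experiments in triplicate.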

For test [18], the target named is T4, Muscarinic acetylcholine receptor M2 (Homo sapiens). The test is described as follows: Agonist activity at recombinant human muscarinic M2 receptor expressed in HEK293 cells co-expressing beta-arrestin assessed as increase in beta-arrestin recruitment after 24 hrs by Bright-Glo luminescence assay relative to ACh. The test is classed as cell-based. The method, boiled down: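 HEK293 cells stably expressing tTA-dependent luciferase and β-arrestin-TEV protease were transiently transfected with M2-TEV-tTA. Next day, cells were plated at 15000/well in DMEM with 1% FBS. After ≥6 h, compound (0–100 μM, in HBSS-HEPES pH 7.4) was added. The following day, luminescence was read with Bright-Glo. Results are from 4–5 experiments in triplicate.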

The target of test [19] is T2, Muscarinic acetylcholine receptor M2. Put plainly: Agonist activity at recombinant human muscarinic M2 receptor expressed in CHO cells assessed as upregulation in ERK1/2 phosphorylation after 5 mins by alphascreen assay. The format is cell-based.
Test [20] concerns the target T4, Muscarinic acetylcholine receptor M2 (Homo sapiens). The test is described as follows: Agonist activity at recombinant human muscarinic M2 receptor expressed in CHO cells assessed as upregulation in ERK1/2 phosphorylation after 5 mins by alphascreen assay relative to ACh. The test is classed as cell-based.
The target of test [21] is Neuronal acetylcholine receptor; alpha4/beta2 (Homo sapiens, UniProt P17787+P43681). The test is described as follows: Displacement of [3H]cytisine from alpha4beta2 nAChR expressed in human recombinant SH-SY5Y cell membranes after 120 mins.
Neuronal acetylcholine receptor; alpha4/beta2, sequence (P17787 whole entry): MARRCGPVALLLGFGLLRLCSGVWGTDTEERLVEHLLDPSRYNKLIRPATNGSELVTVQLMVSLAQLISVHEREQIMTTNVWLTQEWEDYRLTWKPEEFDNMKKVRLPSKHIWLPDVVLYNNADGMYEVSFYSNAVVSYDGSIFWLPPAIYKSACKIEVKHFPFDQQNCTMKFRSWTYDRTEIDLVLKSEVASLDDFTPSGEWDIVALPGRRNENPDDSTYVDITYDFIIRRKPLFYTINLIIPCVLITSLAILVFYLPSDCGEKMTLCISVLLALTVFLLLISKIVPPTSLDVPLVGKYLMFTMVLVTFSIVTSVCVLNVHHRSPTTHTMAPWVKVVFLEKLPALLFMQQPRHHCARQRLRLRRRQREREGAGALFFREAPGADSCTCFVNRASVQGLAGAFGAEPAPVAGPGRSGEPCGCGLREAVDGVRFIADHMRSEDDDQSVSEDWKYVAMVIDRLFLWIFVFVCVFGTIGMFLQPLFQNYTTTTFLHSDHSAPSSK
Neuronal acetylcholine receptor; alpha4/beta2, sequence (P43681 whole entry): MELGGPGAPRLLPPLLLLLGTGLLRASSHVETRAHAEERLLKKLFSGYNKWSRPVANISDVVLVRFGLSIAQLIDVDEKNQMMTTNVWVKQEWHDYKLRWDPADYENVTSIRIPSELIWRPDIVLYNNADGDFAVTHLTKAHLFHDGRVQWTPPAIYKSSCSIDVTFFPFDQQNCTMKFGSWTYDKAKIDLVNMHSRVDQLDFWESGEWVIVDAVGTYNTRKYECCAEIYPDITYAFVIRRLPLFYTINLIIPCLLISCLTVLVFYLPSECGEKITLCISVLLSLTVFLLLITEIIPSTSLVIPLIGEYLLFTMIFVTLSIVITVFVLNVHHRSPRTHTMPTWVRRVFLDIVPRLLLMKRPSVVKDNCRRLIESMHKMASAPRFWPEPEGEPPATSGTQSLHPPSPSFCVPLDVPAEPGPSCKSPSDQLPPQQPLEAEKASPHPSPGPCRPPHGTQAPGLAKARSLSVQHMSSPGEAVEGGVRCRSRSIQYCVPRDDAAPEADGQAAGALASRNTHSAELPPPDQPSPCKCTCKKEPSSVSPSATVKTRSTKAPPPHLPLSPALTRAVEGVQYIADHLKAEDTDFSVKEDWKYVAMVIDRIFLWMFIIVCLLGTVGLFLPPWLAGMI
The target in test [22] is T4, Muscarinic acetylcholine receptor M2 (Homo sapiens). Put plainly: Agonist activity at human recombinant muscarinic M2 receptor co-expressed with Galphaqi5-HA in African green monkey COS7 cells assessed as IP accumulation after 2 hrs in presence of myo-[3H]inositol by liquid scintillation counting method relative to carbachol. The test is classed as functional.
Test [23] addresses T3, Muscarinic acetylcholine receptor M3.
Target sequence in this assay (P20309 whole entry): as the sequence (P20309 whole entry) above
Test [24] shares this target. The source holds these as a separate data set.
Target sequence in this assay (P20309 whole entry, looked up): as the sequence (P20309 whole entry) above
For test [25], the target named is T1, Muscarinic acetylcholine receptor M1. Put plainly: Agonist activity at recombinant human muscarinic M1 receptor expressed in CHO cells assessed as upregulation in ERK1/2 phosphorylation after 5 mins by alphascreen assay. The test is classed as cell-based.
Test [26] addresses T5, Muscarinic acetylcholine receptor M1 (Homo sapiens). Put plainly: Agonist activity at recombinant human muscarinic M1 receptor expressed in CHO cells assessed as upregulation in ERK1/2 phosphorylation after 5 mins by alphascreen assay relative to ACh. The test is classed as cell-based.

Activity calls are given as the source filed them. The rule behind the calls is not given here. Where only a bound is given, the exact number is not on record here.

Regarding `COc1cccc(CCC[N+](C)(C)C)c1`, the Ki was determined as 0.33 µM in [1], 0.63 µM in test [2] and 0.62 µM in [3]. The Emax (in general, the maximal effect, on the per cent scale that the assay sets) in test [4] was under 10%.

For `C[N+](C)(C)CCc1ccc2c(c1)OCC2`, the Ki in test [1] amounted to 6.4 µM; in test [2], 13 µM; in test [3], 6.3 µM; in test [6] it was 6.8 µM; in test [7], 2 µM; in test [8] it was 7.8 µM. Besides, the Ki in test [21] stood at 9.7 µM. For the same molecule, the EC50 (as a rule, the concentration giving half of the maximal effect) in [5] worked out at 21 µM; in test [10], 4.8 µM; in test [13], 3.3 µM; in test [15], 11 µM; in [17], 17 µM; in test [19], 0.24 µM. It took 3.7 µM to reach a half-maximal effect in test [23] (EC50). Moreover, in test [9], the result was inactive. Further, the Emax in test [11] stood at 8%; in [12] it was 17%; in test [14] it was 100%; in test [16], 102%; in test [18], 118%; in test [20], 100%. The maximal response (Emax) in test [22] was determined as 62%. The pEC50 in [24] turned out to be 5.43 µM.

For `COc1cccc(CC[N+](C)(C)C)c1`, the Ki in [1] was 33 µM; in test [2], 14 µM; in [3], over 50 µM; in test [6], 52 µM; in test [7], 9.1 µM; in test [8] it was 81 µM. Moreover, the EC50 was 12 µM in test [5]; 9.1 µM in test [10]; 7.8 µM in test [13]; 6.3 µM in test [15]; 14 µM in [17]; 0.54 µM in [25]. Also, the concentration for a half-maximal effect (EC50) in test [19] turned out to be 0.83 µM; in test [23], 10 µM. Also, the outcome in test [9] was inactive. The maximal response (Emax) was 48% in test [11]; 43% in test [12]; 100% in test [14]; 108% in test [16]; 133% in test [18]; 53% in [26]. Besides, the Emax in test [20] turned out to be 92%; in [22] it was 75%.
